From ChEMBL document CHEMBL1938262, “A specific protein disorder catalyzer of HIV-1 Nef” (Bioorg Med Chem, 2011)
The source made the active and inactive calls. No cut-off for these calls is given here.

Key:
[1] = Inhibition of HIV1 Nef (56-206)/SH3 domain of GST-Hck expressed in Escherichia coli BL21 DE3 complex formation at […] after 1 hr by high-mass MALDI TOF analysis
How it was run: (§1)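 Nef core (56–206) and Hck SH3 were expressed in E. coli BL21 DE3 as GST fusions, thrombin-cleaved and gel-filtered. Nef was preincubated 1 h at rt with compound from DMSO stocks (up to 5 mM stock), then SH3-Hck was added for 1 h at rt. Samples were cross-linked 1 h, mixed with sinapinic acid matrix and analysed by high-mass MALDI-TOF in triplicate. IC50 comes from % complex versus log concentration.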

[2] = Inhibition of HIV1 Nef (56-206)/SH3 domain of GST-Hck expressed in Escherichia coli BL21 DE3 complex formation after 1 hr by high-mass MALDI TOF analysis; how it was run: as §1
[3] = Induction of HIV1 GST-Nef-mVenus proteolysis after 30 mins preincubation measured after 60 mins by cleavage enzyme-cytometric bead array method in presence of HIV1 protease; parameters: species or system Human immunodeficiency virus 1
How it was run: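 CE-CBA: a GST-Nef-mVenus reporter is immobilized on anti-GST antibody beads and cleaved by HIV protease. Cleavage is followed as loss of bead fluorescence by flow cytometry. Values are normalized to the DMSO control (0% cleavage) and intrinsic bead fluorescence (100%). Relative EC50 is reported as mean ± SEM of three independent experiments.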

[4] = Cytotoxicity against african green monkey COS7 cells assessed as cell viability up to 40 uM after 70 hrs; type: cell-based, COS-7; conditions: chlorocebus aethiops, read-out: Activity
[5] = tested on: Protein Nef (Human immunodeficiency virus type 1); assay: Decrease in aggregation temperature of HIV1 His-tagged Nef at 10 to 200 uM by thermal protein denaturation assay (reference value: 58.83 +/- 0.25 degC)
[6] = Solubility of the compound; type: physicochemical

| inhibition [1] | IC50 [2] [µM] | EC50 [3] [µM] | T [5] [°C] | solubility [6] | Compound | viability at 70 h [4] [%] |
| --- | --- | --- | --- | --- | --- | --- |
| Active | > 50 | 109 | 50.3 |  | CC(C)(C)c1ccc(OCC(=O)Nc2cccc(C(=O)O)c2)cc1 | 86.6 |
|  |  |  |  | Insoluble | COC(=O)c1cccc(NC(=O)COc2ccc(-c3ccc(C(C)(C)C)cc3)cc2)c1 |  |
| Active | 15.9 | 34.3 |  | Insoluble | CC(C)(C)c1ccc(-c2ccc(OCC(=O)Nc3cccc(C(=O)O)c3)cc2)cc1 | 73 |
